Values after ≈ are worked out from the molar mass of the structure shown.
Legend:
[1] = biological target: T1, Peroxisome proliferator-activated receptor delta (Homo sapiens) (UniProt Q03181); test: Transactivation of human GAL4-fused PPARdelta LBD expressed in African green monkey COS7 cells co-expressing 5Gal4 pGL3 TK Luc after overnight incubation by luciferase reporter gene assay relative to GW501516; type: cell-based
T1 sequence (whole entry): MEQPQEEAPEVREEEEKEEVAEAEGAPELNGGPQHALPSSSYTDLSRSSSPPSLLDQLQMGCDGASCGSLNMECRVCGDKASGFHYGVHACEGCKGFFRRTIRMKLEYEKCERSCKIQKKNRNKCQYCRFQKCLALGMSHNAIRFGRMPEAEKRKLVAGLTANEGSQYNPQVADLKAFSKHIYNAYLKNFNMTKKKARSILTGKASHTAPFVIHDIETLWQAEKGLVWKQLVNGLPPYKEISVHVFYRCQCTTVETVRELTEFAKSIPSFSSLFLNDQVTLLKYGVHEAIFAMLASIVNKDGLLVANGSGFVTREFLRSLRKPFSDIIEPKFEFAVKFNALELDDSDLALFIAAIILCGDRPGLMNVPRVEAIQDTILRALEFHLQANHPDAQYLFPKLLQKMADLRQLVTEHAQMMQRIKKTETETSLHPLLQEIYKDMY
In short: (§1)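 Cell-based Gal-4 transactivation assay in COS-7 cells transfected with PPARα, PPARδ or PPARγ ligand-binding domain. EC50 and Emax were derived, with Emax as maximum activation in percent of control. EC50s are means of at least two independent experiments performed in triplicate.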

[2] = biological target: T2, Peroxisome proliferator-activated receptor alpha (Homo sapiens, UniProt Q07869); test: Transactivation of human GAL4-fused PPARalpha LBD expressed in African green monkey COS7 cells co-expressing 5Gal4 pGL3 TK Luc after overnight incubation by luciferase reporter gene assay; type: cell-based; in short: as §1
T2 sequence (Q07869 whole entry): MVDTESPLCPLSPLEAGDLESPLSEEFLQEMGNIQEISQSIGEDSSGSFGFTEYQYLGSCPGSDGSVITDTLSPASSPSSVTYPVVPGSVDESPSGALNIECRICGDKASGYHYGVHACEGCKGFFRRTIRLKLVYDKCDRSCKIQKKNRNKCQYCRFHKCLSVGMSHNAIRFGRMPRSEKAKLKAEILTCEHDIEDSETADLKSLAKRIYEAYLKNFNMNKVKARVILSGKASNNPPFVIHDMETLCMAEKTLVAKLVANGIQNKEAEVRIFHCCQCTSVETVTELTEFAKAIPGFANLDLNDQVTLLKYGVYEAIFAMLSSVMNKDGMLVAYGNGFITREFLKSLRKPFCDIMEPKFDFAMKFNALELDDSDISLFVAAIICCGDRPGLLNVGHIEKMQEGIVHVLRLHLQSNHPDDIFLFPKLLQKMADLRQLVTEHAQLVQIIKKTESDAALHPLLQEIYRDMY

[3] = biological target: T3, Peroxisome proliferator-activated receptor delta (Homo sapiens, UniProt Q03181); test: Transactivation of human GAL4-fused PPARdelta LBD expressed in African green monkey COS7 cells co-expressing 5Gal4 pGL3 TK Luc after overnight incubation by luciferase reporter gene assay; type: cell-based; in short: as §1
T3 sequence (Q03181 whole entry): T1 sequence (whole entry)

[4] = biological target: T4, Peroxisome proliferator-activated receptor alpha (Homo sapiens) (UniProt Q07869); test: Transactivation of human GAL4-fused PPARalpha LBD expressed in African green monkey COS7 cells co-expressing 5Gal4 pGL3 TK Luc after overnight incubation by luciferase reporter gene assay relative to fenofibric acid; type: cell-based; in short: as §1
T4 sequence (whole entry): T2 sequence (Q07869 whole entry)

[5] = biological target: T5, Peroxisome proliferator-activated receptor gamma (Homo sapiens, UniProt P37231); test: Transactivation of human GAL4-fused PPARgamma LBD expressed in African green monkey COS7 cells co-expressing 5Gal4 pGL3 TK Luc after overnight incubation by luciferase reporter gene assay; type: cell-based; in short: as §1
T5 sequence (P37231 whole entry): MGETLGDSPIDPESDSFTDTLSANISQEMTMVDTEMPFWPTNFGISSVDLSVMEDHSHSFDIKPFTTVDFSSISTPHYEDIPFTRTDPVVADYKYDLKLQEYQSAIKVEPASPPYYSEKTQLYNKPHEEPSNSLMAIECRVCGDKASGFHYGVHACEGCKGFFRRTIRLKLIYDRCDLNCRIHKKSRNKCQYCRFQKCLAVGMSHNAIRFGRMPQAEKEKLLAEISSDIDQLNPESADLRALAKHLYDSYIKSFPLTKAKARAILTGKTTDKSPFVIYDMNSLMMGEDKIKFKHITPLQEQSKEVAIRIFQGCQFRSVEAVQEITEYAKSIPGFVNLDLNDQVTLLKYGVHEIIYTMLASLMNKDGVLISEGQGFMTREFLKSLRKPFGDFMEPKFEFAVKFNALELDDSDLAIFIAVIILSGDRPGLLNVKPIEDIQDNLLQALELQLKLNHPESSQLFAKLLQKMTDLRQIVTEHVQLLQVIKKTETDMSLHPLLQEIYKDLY

[6] = biological target: T6, Peroxisome proliferator-activated receptor gamma (Homo sapiens) (UniProt P37231); test: Transactivation of human GAL4-fused PPARgamma LBD expressed in African green monkey COS7 cells co-expressing 5Gal4 pGL3 TK Luc after overnight incubation by luciferase reporter gene assay relative to rosiglitazone; type: cell-based; in short: as §1
T6 sequence (whole entry): T5 sequence (P37231 whole entry)

[7] = Aqueous solubility in fasted state simulated intestinal fluid; type: physicochemical
[8] = Apparent permeability from basolateral to apical side in human Caco2 cells at 10 uM after 2 hrs by LC-MS/MS analysis; type: ADME, cell-based, Caco-2; details: caco-2, 2 h, 10 µM
[9] = Efflux ratio of apparent permeability in human Caco2 cells at 10 uM after 2 hrs by LC-MS/MS analysis; type: ADME, cell-based, Caco-2; details: Caco-2
[10] = Apparent permeability from apical to basolateral side in human Caco2 cells at 10 uM after 2 hrs by LC-MS/MS analysis; type: ADME, cell-based, Caco-2; details: Caco-2

Row | Emax [1] [%] | EC50 [2] [nM] | EC50 [3] [nM] | Emax [4] [%] | EC50 [5] [nM] | Emax [6] [%] | SMILES | solubility [7] [µM] | Papp [8] [×10⁻⁶ cm/s] | efflux ratio at 2 h, 10 µM [9] | Papp A→B at 2 h, 10 µM [10] [×10⁻⁶ cm/s]
1 | 43 | 790 | 977 | 77 | 71 | 45 | O=C(O)CCCc1cc2cc(Cl)ccc2n1S(=O)(=O)c1ccc2c(c1)OCO2 | – | – | – | –
2 | < 20 | > 5000 | – | 35 | 1250 | 35 | COc1ccccc1S(=O)(=O)n1c(CCCC(=O)O)cc2cc(C(F)(F)F)ccc21 | – | – | – | –
3 | < 20 | > 5000 | – | 104 | > 5000 | 45 | O=C(O)CCCc1cc2cc(C(F)(F)F)ccc2n1S(=O)(=O)c1ccccc1Cl | – | – | – | –
4 | 66 | > 5000 | 1390 | 44 | 378 | 52 | Nc1nc2ccc(S(=O)(=O)n3c(CCCC(=O)O)cc4cc(Cl)ccc43)cc2o1 | – | – | – | –
5 | 24 | 764 | 1260 | 55 | 82 | 38 | COc1ccc(S(=O)(=O)n2c(CCCC(=O)O)cc3cc(C(F)(F)F)ccc32)cc1 | – | – | – | –
6 | 21 | 2420 | 2030 | 70 | 256 | 49 | O=C(O)CCCc1cc2cc(C(F)(F)F)ccc2n1S(=O)(=O)c1cccc(Cl)c1 | – | – | – | –
7 | 45 | 1300 | > 5000 | 46 | 284 | 38 | Cc1ccc2c(c1)cc(CCCC(=O)O)n2S(=O)(=O)c1ccccc1 | – | – | – | –
8 | 29 | > 5000 | 1080 | 36 | 277 | 30 | Cc1ccc(S(=O)(=O)n2c(CCCC(=O)O)cc3cc(Cl)ccc32)cc1 | – | – | – | –
9 | < 20 | – | – | < 20 | 35 | 34 | O=C(O)CCCc1cc2cc(Cl)ccc2n1S(=O)(=O)c1ccc2ccccc2c1 | – | – | – | –
10 | < 20 | 419 | – | 26 | 72 | 25 | COc1ccc(S(=O)(=O)n2c(CCCC(=O)O)cc3cc(Cl)ccc32)cc1 | – | – | – | –
11 | 43 | 305 | 1230 | 40 | 72 | 48 | COc1cccc(S(=O)(=O)n2c(CCCC(=O)O)cc3cc(Cl)ccc32)c1 | – | – | – | –
12 | 28 | 1960 | 2100 | 40 | 573 | 32 | O=C(O)CCCc1cc2cc(C(F)(F)F)ccc2n1S(=O)(=O)c1ccc(OC(F)(F)F)cc1 | – | – | – | –
13 | 82 | 1260 | 919 | 57 | 41 | 74 | Nc1nc2ccc(S(=O)(=O)n3c(CCCC(=O)O)cc4cc(Cl)ccc43)cc2s1 | – | – | – | –
14 | 20 | > 5000 | > 5000 | 43 | > 5000 | 42 | O=C(O)CCCc1cc2cc(Cl)ccc2n1S(=O)(=O)c1ccc2nc[nH]c2c1 | – | – | – | –
15 | 20 | 2360 | 1100 | 22 | 175 | 39 | Cc1nc2cc(S(=O)(=O)n3c(CCCC(=O)O)cc4cc(Cl)ccc43)ccc2s1 | – | – | – | –
16 | 28 | 1160 | 1610 | 37 | 65 | 46 | COc1cccc(S(=O)(=O)n2c(CCCC(=O)O)cc3cc(C(F)(F)F)ccc32)c1 | – | – | – | –
17 | 54 | 410 | 697 | 113 | 16 | 48 | CN1CCOc2ccc(S(=O)(=O)n3c(CCCC(=O)O)cc4cc(Cl)ccc43)cc21 | – | – | – | –
18 | 27 | – | 441 | < 20 | 11 | 36 | Cc1nc2ccc(S(=O)(=O)n3c(CCCC(=O)O)cc4cc(Cl)ccc43)cc2s1 | – | – | – | –
19 | – | – | – | – | – | – | CC(=O)CC(c1ccccc1)c1c(O)c2ccccc2oc1=O (stereo unspecified) [WARFARIN] | 56 (≈ 17.3 µg/mL) | 0.7 | 0.02 | 39.8
20 | < 20 | 901 | – | 67 | 265 | 36 | O=C(O)CCCc1cc2cc(Cl)ccc2n1S(=O)(=O)c1cccc2ccccc12 | – | – | – | –
21 | 38 | 2820 | 1650 | 45 | 629 | 36 | O=C(O)CCCc1cc2cc(C(F)(F)F)ccc2n1S(=O)(=O)c1ccc(Cl)cc1 | – | – | – | –
22 | 42 | 1250 | 1350 | 59 | 75 | 46 | Cc1cccc(S(=O)(=O)n2c(CCCC(=O)O)cc3cc(Cl)ccc32)c1 | – | – | – | –
23 | 35 | > 5000 | > 5000 | 81 | 153 | 67 | O=C(O)CCCc1cc2cc(Cl)ccc2n1S(=O)(=O)c1ccc2nsnc2c1 | – | – | – | –
24 | < 20 | 160 | – | 90 | 910 | 32 | CC(C)(CCc1cc2cc(Cl)ccc2n1S(=O)(=O)c1ccccc1)C(=O)O | – | – | – | –
25 | 23 | 2760 | 1140 | 50 | 201 | 39 | O=C(O)CCCc1cc2cc(C(F)(F)F)ccc2n1S(=O)(=O)c1cccc(OC(F)(F)F)c1 | – | – | – | –
26 | < 20 | – | – | < 20 | – | < 20 | COc1ccc2c(c1)cc(CCCC(=O)O)n2S(=O)(=O)c1ccccc1 | – | – | – | –
27 | 79 | 1620 | 1120 | 82 | 147 | 70 | O=C(O)CCCc1cc2cc(C(F)(F)F)ccc2n1S(=O)(=O)c1ccc2ncsc2c1 | – | – | – | –
28 | 49 | 1200 | > 5000 | 48 | 417 | 50 | O=C(O)CCCc1cc2cc(C(F)(F)F)ccc2n1S(=O)(=O)c1ccccc1 | – | – | – | –
29 | < 20 | – | – | < 20 | – | < 20 | O=C(O)COCc1cc2cc(Cl)ccc2n1S(=O)(=O)c1ccccc1 | – | – | – | –
30 | < 20 | – | – | < 20 | – | < 20 | O=C(O)CCCCc1cc2cc(Cl)ccc2n1S(=O)(=O)c1ccccc1 | – | – | – | –

— ChEMBL document CHEMBL4020830, “Design, Synthesis, and Evaluation of a Novel Series of Indole Sulfonamide Peroxisome Proliferator Activated Receptor (PPAR) α/γ/δ Triple Activators: Discovery of Lanifibranor, a New Antifibrotic Clinical Candidate” (J Med Chem, 2018)
